XiGFP reactiv – reactivates the inactive X chromosome in mouse fibroblasts. activation, % at 7.58 µM. 360,000 compounds, 0.055% hits. XiGFP mouse fibroblasts, % GFP-positive cells imaging, 3 d; cells co-treated with 5-aza-dC sensitizer; scaled so ellipticine positive control = 100%. AID 743238;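 active = mean normalized replicate activation at least 10% and every replicate at or above 10%; inconclusive = only one of the two criteria met; inactive = mean below 10% and not all replicates reach 10%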
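Material: SV40-immortalized XiGFP fibroblast cells, line 68-5-11 | Buffer or medium: DMEM containing 5-aza-dC | Dosing: One concentration, pinned | Times: 3 d treatment, 15 min room-temperature fixation | Controls: Ellipticine 6 µM positive control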
Statin myotox sup – suppression of simvastatin myotoxicity. C2C12 myotubes + simvastatin, ATP luminescence, 48 h; scaled: DMSO 0, geranylgeraniol control 100. rescue of ATP level, % at 7.49 µM. 330,000 compounds, 0.78% hits. AID 602340;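 active = mean ATP rescue above about 67%, or every replicate alone reaching that limit, limit read from the data, passing the limit was not always enough; inconclusive = no clear call, values can overlap the other calls; inactive = mean under the limit and some replicate under it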;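 note: myotubes were challenged with 10 µM simvastatin during compound exposure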
PglD DTNB – inhibitors of Campylobacter jejuni PglD acetyltransferase. purified PglD enzyme, DTNB colorimetric CoA detection. 360,000 compounds, 0.098% hits. inhibition, % at 12.5 µM. AID 602405; in the data active = inhibition above about 16%, passing the limit was not always enough; inconclusive = no clear call, values can overlap the other calls
FGF22 binding – FGF22 (human) thermal shift binding; Q9HCT0; recombinant FGF22 thermal shift, SYPRO orange fluorescence; percent of sucrose octasulfate shift, DMSO zero; activity (Tm shift, normalised), % at 9.99 µM; 340,000 compounds, 1.5% hits; AID 651658;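 active = mean Tm shift, scaled 0 neutral to 100 positive control, at about 1.3% or above, every replicate too, limit read from the data; inconclusive = no clear call, values can overlap the other calls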
Target sequence (Q9HCT0 whole entry, looked up): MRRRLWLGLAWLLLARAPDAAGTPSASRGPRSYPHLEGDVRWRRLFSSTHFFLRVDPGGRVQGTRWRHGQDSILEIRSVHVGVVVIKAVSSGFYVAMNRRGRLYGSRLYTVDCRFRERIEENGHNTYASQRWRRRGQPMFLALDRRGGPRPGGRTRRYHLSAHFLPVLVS
DENV2 CPE rescue – protects cells from dengue virus 2 cytopathic effect; DENV2-infected cells, cytopathic effect rescue, plate reader; CPE inhibition, % at 9.99 µM; 350,000 compounds, 1.7% hits; in the data active = CPE inhibition above about 20%, passing the limit was not always enough; inconclusive = no clear call, values can overlap the other calls; tested in BHK-21 cells
E-selectin induc – induces E-selectin expression in human endothelial cells. HUVEC E-selectin immunofluorescence imaging; normalized: neutral wells 0, TNF-alpha wells 100. 260,000 compounds, 0.37% hits. activation, % at 7.58 µM;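 active = mean E-selectin-positive cell signal at least 10% of the positive control, reached in at least 60% of replicates, without over 20% cell loss; inconclusive = no rule given, readout overlaps actives, possibly toxicity-flagged; inactive = the rest, including those meeting only one limit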
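Test system: HUVEC; input: 3,000 HUVEC/well; measured by: immunofluorescence imaging; read-out: % PE-positive cells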
Each line names hits and unclear results; the compound was inactive in the other large screens. This is a sample that favours compounds with a hit; in the whole collection about 3.3% have one here.

C[C@H]1CCCCO[C@H](CN(C)S(C)(=O)=O)[C@@H](C)CN([C@@H](C)CO)C(=O)c2cc(NS(C)(=O)=O)ccc2O1	DENV2 CPE rescue inconclusive (no result: Statin myotox sup)
CCN(CC)CCNC(=O)c1ccc(NC(=O)c2ccc(S(=O)(=O)N(C)c3ccccc3OC)cc2)cc1	none (no result: E-selectin induc)
OC(Cc1ccccc1)c1ncc(-c2ccc(Cl)cc2)[nH]1 (configuration not stated)	none
CCCN1C[C@H](C)[C@@H](OC)CN(C)C(=O)c2ccc(NS(C)(=O)=O)cc2OC[C@H]1C	DENV2 CPE rescue 27
CCCNC(=O)C[C@H]1CC[C@@H]2[C@H](COc3ccc(NC(=O)c4cccs4)cc3C(=O)N2C)O1	none
CC(C)CC#Cc1ccc([C@H]2[C@@H](CO)N3C(=O)CN(C(=O)CN4CCOCC4)C[C@@H]23)cc1	none (no result: Statin myotox sup, PglD DTNB, FGF22 binding)
O=C(Nc1ccc(Cc2ccncc2)cc1)c1cccs1	DENV2 CPE rescue 31 (no result: E-selectin induc)
Cc1ccc(N(C(=O)c2nsc(Cl)c2Cl)C(C(=O)NC2CCCC2)c2ccc(O)cc2)cc1C (configuration not stated)	DENV2 CPE rescue 83.8 (no result: Statin myotox sup, PglD DTNB, E-selectin induc)
c1ccc2c(c1)CCOC2CNCCCN1CCCCC1 (configuration not stated)	Statin myotox sup 90.7 (no result: XiGFP reactiv, FGF22 binding, DENV2 CPE rescue, E-selectin induc)
C[C@@H]1CN([C@@H](C)CO)C(=O)c2cc(C#CC(C)(C)O)cnc2O[C@@H]1CN(C)C(=O)C1CCCCC1	none (no result: PglD DTNB, FGF22 binding, DENV2 CPE rescue)
Cc1ccc(S(=O)(=O)N(C)C[C@@H]2Oc3ccc(NC(=O)CCCCCC(=O)Nc4ccccc4N)cc3CC(=O)N([C@H](C)CO)C[C@@H]2C)cc1	none
O=C(Nc1ccc([N+](=O)[O-])cc1)Nc1ccc2c(c1)OCCO2	none (no result: Statin myotox sup, PglD DTNB, E-selectin induc)
COc1ccccc1-c1c(C)nn2c(N3CCN(Cc4ccccc4)CC3)cc(C)nc12	DENV2 CPE rescue 55
CC(C)OC(=O)CC1C(=O)NCCN1C(=S)NC(=O)c1ccccc1Cl (configuration not stated)	FGF22 binding 44.0 (no result: Statin myotox sup, E-selectin induc)
Cc1noc(C)c1NC(=O)Nc1cccc2c1O[C@H](CN(C)Cc1ccc(-c3ccccc3)cc1)[C@H](C)CN([C@H](C)CO)C2=O	DENV2 CPE rescue inconclusive
CO[C@H]1CN(C)C(=O)c2ccc(NC(C)=O)cc2OC[C@@H](C)N(C(=O)C2CCOCC2)C[C@@H]1C	none
Cc1ccnc(NS(=O)(=O)c2ccc(NC(=O)/C=C/c3ccccc3)cc2)n1	none (no result: E-selectin induc)
C[C@@H]1CN([C@H](C)CO)C(=O)c2cccc(N(C)C)c2O[C@@H]1CN(C)C	none
COc1ccc(Nc2nc3ccccc3s2)cc1	FGF22 binding 2.6, DENV2 CPE rescue inconclusive (no result: Statin myotox sup, PglD DTNB, E-selectin induc)
COc1ccc2c3c([nH]c2c1)[C@H](CO)N(Cc1cccc(Cl)c1)CC31CN(C(C)=O)C1	none (no result: Statin myotox sup, PglD DTNB)
c1ccc(CCNc2ccc3nncn3n2)cc1	none
O=C(O)CCCNc1n[nH]c(=O)[nH]c1=O	FGF22 binding 42.9 (no result: Statin myotox sup, PglD DTNB, E-selectin induc)
Cc1ccc(S(=O)(=O)Nc2ccc3c(c2)C(=O)N([C@@H](C)CO)C[C@H](C)[C@H](CN(C)C(=O)NC2CCCCC2)O3)cc1	none
Cc1ccc(NC(=O)CN(C)C(=O)c2ccc(NC(=O)CC3SC(N4CCCC4)=NC3=O)cc2)cc1 (configuration not stated)	FGF22 binding 44.3 (no result: Statin myotox sup, PglD DTNB)
C[C@@H]1CN([C@@H](C)CO)C(=O)c2cc(NC(=O)CCCCCC(=O)Nc3ccccc3N)ccc2O[C@H]1CN(C)S(=O)(=O)c1ccc(F)cc1	none (no result: Statin myotox sup, PglD DTNB)
C[C@@H]1CN([C@@H](C)CO)C(=O)c2cc(NS(=O)(=O)c3cccs3)ccc2O[C@@H](C)CCCCO[C@H]1CN(C)C(=O)Cc1ccccc1	none (no result: Statin myotox sup)
CC(C)(C)[S@](=O)N1Cc2cc(C(=O)N[C@H]3CCN(Cc4ccccc4)C3)nc(-c3cccc(-c4ccncc4)c3)c2[C@@H]1CCO	E-selectin induc 62 (no result: Statin myotox sup, PglD DTNB)
CCc1ccc(NC2CC(=O)N(CCc3ccc(OC)c(OC)c3)C2=O)cc1 (configuration not stated)	none
C[C@@H]1CN([C@H](C)CO)C(=O)c2cc(NS(=O)(=O)c3cn(C)cn3)ccc2O[C@@H]1CN(C)C(=O)Nc1ccc2c(c1)OCO2	E-selectin induc 62.3
NC(=O)c1ccsc1NC(=O)COC(=O)CCOc1ccccc1	none (no result: Statin myotox sup)
CO[C@H]1CN(C)C(=O)c2cc(NC(=O)NC(C)C)ccc2OC[C@@H](C)N(C(=O)CC2CC2)C[C@@H]1C	none
C[C@@H]1CN([C@H](C)CO)C(=O)c2cc(NC(=O)NC3CCCCC3)ccc2O[C@@H](C)CCCCO[C@H]1CN(C)Cc1ccccc1	none (no result: Statin myotox sup)
CN(c1ccc(C(=O)NCCSCc2ccco2)cc1)S(C)(=O)=O	none (no result: XiGFP reactiv, PglD DTNB, FGF22 binding, DENV2 CPE rescue, E-selectin induc)
COc1ccc(S(=O)(=O)N[C@H]2CC[C@@H](CCNC(=O)CN3CCOCC3)O[C@H]2CO)cc1	DENV2 CPE rescue 94
COc1ccc(N=Cc2c(C)[nH][nH]c2=O)cc1	FGF22 binding 43.2 (no result: E-selectin induc)
C[C@H]1CN([C@@H](C)CO)C(=O)Cc2cc(NC(=O)CCCCCC(=O)Nc3ccccc3N)ccc2O[C@H]1CN(C)CC1CCCCC1	Statin myotox sup 147
CC(=O)NC(C)c1nc2ccccc2n1CC(=O)N1C(C)CCCC1C (configuration not stated)	FGF22 binding 43.9 (no result: Statin myotox sup, PglD DTNB, E-selectin induc)
CC(=O)N(C)C[C@@H]1Oc2ncc(-c3cccc(F)c3)cc2C(=O)N([C@@H](C)CO)C[C@@H]1C	none
Cc1noc(C)c1NC(=O)Nc1ccc2c(c1)C(=O)N([C@H](C)CO)C[C@@H](C)[C@@H](CN(C)Cc1ccc(C(=O)Nc3ccccc3N)cc1)O2	none (no result: Statin myotox sup, PglD DTNB, E-selectin induc)
C[C@@H]1CN([C@@H](C)CO)C(=O)c2cc(NC(=O)Cn3cnnn3)ccc2O[C@@H]1CN(C)C(=O)NC1CCCCC1	none (no result: E-selectin induc)
COc1ccc(-c2ccc3c(c2)[C@H]2[C@H](CCN2C(=O)c2ccc4c(c2)OCO4)[C@H](CO)N3)cc1	none
COc1ccc(-c2ccc([C@H]3[C@@H](CO)N4CCCCN(C(=O)NC(C)C)C[C@H]34)cc2)cc1	DENV2 CPE rescue 31
C/C(=N\NC(=O)CSc1nc2ccccc2[nH]1)c1ccncc1	FGF22 binding 43 (no result: E-selectin induc)
O=C(O)/C=C1\NC(=O)c2ccccc21	Statin myotox sup 103.5 (no result: XiGFP reactiv, FGF22 binding, DENV2 CPE rescue, E-selectin induc)
COCC(=O)Nc1ccc2c(c1)[C@H]1C[C@@H](CC(=O)NCc3ccccc3OC)O[C@@H](CO)[C@H]1O2	none
CCC1=NN2C(=N)/C(=C\c3cccn3-c3ccc(Cl)cc3)C(=O)N=C2S1	FGF22 binding 47.3 (no result: Statin myotox sup, PglD DTNB, E-selectin induc)
CCN(CC)CCCNC(=S)N1CCN(c2nc3ccccc3n2CC)CC1	DENV2 CPE rescue 41.1
